From ChEMBL document CHEMBL4334439, “Discovery, Optimization, and Target Identification of Novel Potent Broad-Spectrum Antiviral Inhibitors” (J Med Chem, 2019)
Active and inactive are the calls of the source. No cut-off for these calls is given here.

Assays:
[1] = molecular target: Inosine-5'-monophosphate dehydrogenase 2 (Homo sapiens) (UniProt P12268); test: Binding affinity to IMPDH2 (unknown origin)
Huh7.5.1 = test: Antiviral activity against EGFP-fused HCV JFH-1 harboring K78E/E2-G451R/NS3-M260K/NS5A-T462I mutant infected in human Huh7.5.1 cells assessed as inhibition of viral entry at 0.01 uM preincubated for 2 hrs at 4 degC followed by virus/compound mixture wash-out and subsequent compound addition and measured up to 10 hrs at 37 degC; assay type: functional, cell-based
Summary of the method: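 Time-of-addition: Huh7.5.1 cells were bound with HCVcc at 4 °C for 2 h. Unbound virus was removed, cells were shifted to 37 °C (T = 0), and compound was added at different time points afterwards. Anti-CD81 antibody served as the entry-inhibitor control.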

Hepatitis C virus [2] = test: Antiviral activity against EGFP-fused HCV JFH-1 harboring K78E/E2-G451R/NS3-M260K/NS5A-T462I mutation infected in human Huh7.5.1 cells assessed as combination index after 2 days in presence of IFNalpha by qRT-PCR analysis; assay type: functional, Hepacivirus hominis
Summary of the method: (§1)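 In HCVcc-infected Huh7.5.1 cells (1×10^4/well, overnight, 37 °C), compound was given at various concentrations alone or with the named approved antiviral. After 2 days HCV RNA was quantified by qRT-PCR to derive the combination index.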

[3] = tested on: Human immunodeficiency virus; test: Antiviral activity against HIV pseudotyped virions infected in human HEK293T cells cotransfected with envelope deficient pNL4-3.luc.R-E- plasmid and VSVG plasmid assessed as inhibition of HIV replication preincubated for 15 mins followed by viral infection and measured at 48 hrs post-infection by luciferase based luminescence method; assay type: functional, organism-based; conditions: Human immunodeficiency virus 1, HEK-293T
Summary of the method: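 VSV-G-pseudotyped HIV (pNL4-3.luc.R-E-) was made in HEK293T by calcium phosphate transfection, collected at 48 h and diluted to 0.2 ng p24/ml. HEK293T cells in 24-well plates got compound 15 min before 0.5 mL pseudovirus. Cells were lysed 48 h post-infection for luciferase.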

[4] = molecular target: T1, Membrane protein MLC1 (Homo sapiens) (UniProt Q15049); test: Binding affinity to MLC1 in human Huh7.5.1 cell lysate infected with HCV at 0.1 to 10 uM incubated for 1 hr followed by 10000 mJ/cm2 UV irradiation for 10 mins and subsequent addition of biotin-N3 measured after 1 hr by ABPP Gel-based by LC/MS/MS analysis; assay type: subcellular
T1 sequence (whole entry): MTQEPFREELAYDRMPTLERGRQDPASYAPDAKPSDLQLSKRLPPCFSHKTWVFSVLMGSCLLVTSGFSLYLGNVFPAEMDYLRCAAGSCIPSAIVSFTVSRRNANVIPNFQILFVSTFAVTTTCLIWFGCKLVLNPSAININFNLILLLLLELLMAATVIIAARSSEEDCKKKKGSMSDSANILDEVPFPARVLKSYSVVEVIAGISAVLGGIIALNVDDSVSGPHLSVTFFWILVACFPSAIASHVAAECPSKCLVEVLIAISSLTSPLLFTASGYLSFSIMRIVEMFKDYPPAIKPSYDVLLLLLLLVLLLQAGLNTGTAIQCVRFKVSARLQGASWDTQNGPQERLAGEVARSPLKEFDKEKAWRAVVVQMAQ

[5] = Selectivity index, ratio of CC50 for MDCK cells to EC50 for Gaussia tagged A/PR/08/34(H1N1) virus infected in MDCK cells; assay type: toxicity, cell-based; conditions: dog, read-out: Ratio CC50/EC50
Summary of the method: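 MDCK cells seeded at 1×10^5/well overnight, infected with A/PR/08/34(H1N1)-Gaussia luciferase at MOI 0.1, then given 0.05–20 µM compound immediately. Virus read by luminescence or qRT-PCR at 24 hpi; EC50 at 50% signal reduction. CC50 by WST-1 (OD450/OD630) after 48 h of serially diluted compound.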

[6] = Selectivity index, ratio of CC50 for HEK293T cells to EC50 for HIV pseudotyped virions infected in HEK293T cells; assay type: toxicity, cell-based; conditions: human, read-out: Ratio CC50/EC50
Summary of the method: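 HIV pseudovirus made from VSVG plus env-deficient pNL4-3.luc.R-E- in HEK293T cells and diluted to 0.2 ng p24/ml. Target HEK293T cells were given compound 15 min before infection and lysed 48 h post-infection. CC50 by 48 h WST-1 viability (OD450/OD630).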

Hepatitis C virus [7] = test: Antiviral activity against GFP-fused HCV JFH-1 harboring K78E/E2-G451R/NS3-M260K/NS5A-T462I mutant infected in human Huh7.5.1 cells assessed as reduction in viral infection at 10 uM preincubated for 2 hrs followed by viral infection and measured after 48 hrs by epifluorescence microscopic analysis relative to control; assay type: functional, Hepacivirus hominis; design: scale not given: the % may be the effect or the level left
Summary of the method: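 Primary screen at 10 μM. Huh7.5.1 cells were pretreated 2 h, then infected with GFP-HCV (MOI 1). GFP intensity was checked by fluorescence microscopy at 48 h. Hits needed over 50% fluorescence decay before dose-response retesting.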

[8] = Cytotoxicity against African green monkey Vero cells infected with RSV assessed as decrease in cell viability after 48 hrs by WST1 assay; assay type: cell-based; conditions: chlorocebus sabaeus
Summary of the method: (§2)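 Cells at 1×10^4/well, cultured overnight at 37 °C, were incubated 48 h with serially diluted compound. Viability was read by WST-1 absorbance (OD450/OD630).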

Influenza A virus = test: Antiviral activity against Gaussia tagged Influenza A virus (A/Puerto Rico/8/34(H1N1)) infected in MDCK cells assessed as inhibition of H1N1 replication measured at 24 hrs post infection by luciferase reporter gene assay; assay type: functional, organism-based; conditions: A/Puerto Rico/8/1934(H1N1)
Summary of the method: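 MDCK cells at 1×10^5/well, cultured overnight, were infected with A/PR/8/34(H1N1)-Gaussia luciferase at MOI 0.1. Compound (0.05–20 µM) was added immediately. Luminescence or qRT-PCR was read at 24 hpi; EC50 is 50% reduction.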

[9] = Cytotoxicity against African green monkey Vero cells infected with SFTSV measured after 48 hrs by WST1 assay; assay type: cell-based; conditions: chlorocebus sabaeus; summary of the method: as §2
[10] = Selectivity index, ratio of CC50 for human RD cells to EC50 for EV71(FY)-Luc infected in human RD cells; assay type: toxicity, cell-based; conditions: read-out: Ratio CC50/EC50
Summary of the method: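 RD cells seeded at 1×10^4/well and cultured overnight, then infected with EV71(FY)-Luc at MOI 1 and treated with compound straight away. EC50 is the 50% drop in luminescence or RNA. CC50 comes from a 48 h serial-dilution exposure at 1×10^4 cells/well, read by WST-1 (OD450/OD630).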

Hepatitis C virus [11] = test: Antiviral activity against EGFP-fused HCV JFH-1 harboring K78E/E2-G451R/NS3-M260K/NS5A-T462I mutation infected in human Huh7.5.1 cells assessed as reduction in viral RNA level after 2 days in presence of sofosbuvir by qRT-PCR analysis; assay type: functional, organism-based; conditions: Hepacivirus hominis
Summary of the method: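 Huh7.5.1 cells at 1×10^4/well, grown overnight at 37 °C. HCVcc was mixed with serially diluted compound (top 30 or 6 μM), given alone or with the named drug, and added to the cells. Viral RNA was read by qRT-PCR after 2 days. EC50 is the concentration giving 50% RNA reduction.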

Hepatitis C virus [12] = test: Antiviral activity against EGFP-fused HCV JFH-1 harboring K78E/E2-G451R/NS3-M260K/NS5A-T462I mutation infected in human Huh7.5.1 cells assessed as combination index after 2 days in presence of daclatasvir by qRT-PCR analysis; assay type: functional, Hepacivirus hominis; summary of the method: as §1

Chain of Inosine-5'-monophosphate dehydrogenase 2 (Homo sapiens) (P12268 2-514 limits assumed): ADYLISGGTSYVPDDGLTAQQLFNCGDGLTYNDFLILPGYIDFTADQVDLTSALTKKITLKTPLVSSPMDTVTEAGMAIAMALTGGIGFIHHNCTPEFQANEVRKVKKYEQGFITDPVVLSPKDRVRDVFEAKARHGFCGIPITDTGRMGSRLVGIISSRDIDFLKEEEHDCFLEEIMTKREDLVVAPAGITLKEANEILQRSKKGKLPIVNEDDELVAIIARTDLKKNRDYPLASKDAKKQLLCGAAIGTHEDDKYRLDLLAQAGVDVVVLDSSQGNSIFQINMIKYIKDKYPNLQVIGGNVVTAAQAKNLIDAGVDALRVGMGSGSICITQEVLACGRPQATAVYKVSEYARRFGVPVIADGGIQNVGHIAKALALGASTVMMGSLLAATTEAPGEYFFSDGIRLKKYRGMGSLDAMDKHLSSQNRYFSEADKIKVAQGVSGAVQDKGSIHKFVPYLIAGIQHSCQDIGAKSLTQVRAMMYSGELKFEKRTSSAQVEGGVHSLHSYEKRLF

CCN(CC)c1ccc(Oc2ccc(-c3[nH]c4cccc(F)c4c(=O)c3C)cc2F)cc1
Activity [1]: inactive | inhibition (Huh7.5.1): Active | CI (Hepatitis C virus [2]): >=10 - 50 | EC50 [3]: 0.013 µM | Activity [4]: Active | selectivity ratio [5]: > 10 | selectivity ratio [6]: > 96 | Activity (Hepatitis C virus [7]): >50% | CC50 at 48 h [8]: > 2.5 µM | EC50 (Influenza A virus): 0.24 µM | CC50 at 48 h [9]: > 2.5 µM | selectivity ratio [10]: > 625 | Activity (Hepatitis C virus [11]): Dose-dependent effect | CI (Hepatitis C virus [12]): >=10 - 50
